Source: ChEMBL document CHEMBL1773009, “Red-fluorescent argininamide-type NPY Y1 receptor antagonists as pharmacological tools” (Bioorg Med Chem, 2011)
Active and inactive are the calls of the source. The calls are words filed in the database; no cut-off is given here.

Experiments:
[1] = biological target: T1, Neuropeptide Y receptor type 1 (Homo sapiens) (UniProt P25929); assay: Antagonist activity at Y1R in human HEL cells assessed as inhibition of pNPY induced [Ca2+] mobilisation; format: functional, cell-based
T1 sequence (whole entry): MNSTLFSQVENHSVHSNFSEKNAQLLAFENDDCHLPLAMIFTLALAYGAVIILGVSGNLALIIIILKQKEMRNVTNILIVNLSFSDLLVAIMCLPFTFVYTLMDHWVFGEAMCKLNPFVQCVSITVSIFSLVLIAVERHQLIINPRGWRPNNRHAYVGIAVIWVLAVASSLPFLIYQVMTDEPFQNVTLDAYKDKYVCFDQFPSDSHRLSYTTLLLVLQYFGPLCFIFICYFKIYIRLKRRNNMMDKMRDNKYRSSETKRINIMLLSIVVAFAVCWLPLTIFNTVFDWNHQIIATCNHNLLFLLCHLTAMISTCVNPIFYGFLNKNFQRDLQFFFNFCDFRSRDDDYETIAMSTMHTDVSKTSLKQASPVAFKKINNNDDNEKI

[2] = biological target: T2, Neuropeptide Y receptor type 1 (Homo sapiens, UniProt P25929); assay: Displacement of [3H]-UR-MK114 from Y1R in human SK-N-MC cells; format: cell-based
T2 sequence (P25929 whole entry): T1 sequence (whole entry)

[3] = Chemical stability in aqueous buffer assessed as compound decomposition after 20 mins at pH 7 by HPCL; format: physicochemical; conditions: read-out: Activity
In short: (§1)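 Compound at 50 µM final (from 1 mM DMSO stock) in PBS pH 7.0, 20 °C; aliquots at 20 and 90 min diluted with acetonitrile/H2O/1% TFA, analysed by RP-HPLC (220 nm); release of parent argininamide quantified against a five-point calibration curve (0.3–25 µM).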

[4] = Chemical stability in aqueous buffer assessed as compound decomposition after 90 mins at pH 7 by HPCL; format: physicochemical; conditions: read-out: Activity; in short: as §1
[5] = biological target: Neuropeptide Y receptor type 4 (Homo sapiens, UniProt P50391); assay: Displacement of Cy5-[K4]-hpp from human Y4R expressed in CHO cells by flow cytometry; format: cell-based
In short: (§2)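 Flow cytometric displacement of labelled peptides: Cy5-[K4]-hPP on CHO-Y4 cells; Dy-635-pNPY or Cy5-pNPY on CHO-Y2 and HEC-1B-Y5 cells. Test ligands only at 1 and 10 µM or at 0.3 and 1 µM; for the red-excitable ligand, its own fluorescence without peptide was subtracted.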

[6] = biological target: T3, Neuropeptide Y receptor type 2 (Homo sapiens, UniProt P49146); assay: Displacement of Dy-635-pNPY from human Y2R expressed in CHO cells by flow cytometry; format: cell-based; in short: as §2
T3 sequence (P49146 whole entry): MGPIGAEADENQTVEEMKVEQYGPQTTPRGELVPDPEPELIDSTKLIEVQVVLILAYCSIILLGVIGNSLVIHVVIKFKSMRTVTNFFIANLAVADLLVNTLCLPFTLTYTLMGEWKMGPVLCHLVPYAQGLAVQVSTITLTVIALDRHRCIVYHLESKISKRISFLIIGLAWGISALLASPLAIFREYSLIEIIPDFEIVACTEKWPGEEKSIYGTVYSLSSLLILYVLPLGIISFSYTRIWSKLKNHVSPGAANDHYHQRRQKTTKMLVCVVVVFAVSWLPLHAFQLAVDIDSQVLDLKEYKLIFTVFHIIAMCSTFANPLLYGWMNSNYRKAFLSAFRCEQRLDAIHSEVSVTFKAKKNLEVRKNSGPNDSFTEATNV

[7] = biological target: T1, Neuropeptide Y receptor type 1 (Homo sapiens); assay: Antagonist activity at Y1R in human MCF-7 cells at 50 nM after 12 to 15 mins by fluorescence confocal microscopy; format: functional, cell-based; conditions: MCF7
In short: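 MCF-7-Y1 cells (MCF-7 subclone with 2–3-fold higher Y1R expression) pretreated 48 or 72 h with 1 nM 17β-estradiol; live-cell confocal imaging of fluorescent ligand (50–80 nM) after 5–23 min at rt in Leibovitz L15; non-specific binding with excess BIBP 3226 (5 µM or 80–125-fold); autofluorescence control.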

[8] = biological target: T2, Neuropeptide Y receptor type 1; assay: Binding affinity at Y1R in human MCF-7 cells by flow cytometry; format: cell-based, MCF7
In short: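 MCF-7-Y1 cells given 1 nM 17β-estradiol 3 days beforehand, trypsinised, suspended at 0.5–1 × 10^6 cells/mL in HEPES-buffered saline, 1% DMSO; saturation with fluorescent ligand 1–50 nM (non-specific: 200-fold BIBP 3226) or competition against 10 nM labelled ligand (0.03–3000 nM competitor); 15 min dark, rt; 635 nm excitation, FL-4 readout, 20,000 gated events.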

[9] = Chemical stability of the compound in DMSO at below 0 degC; format: physicochemical
[10] = biological target: T4, Neuropeptide Y receptor type 5 (Homo sapiens, UniProt Q15761); assay: Displacement of Dy-635-pNPY from human Y5R expressed in HEC-1B cells by flow cytometry
T4 sequence (Q15761 whole entry): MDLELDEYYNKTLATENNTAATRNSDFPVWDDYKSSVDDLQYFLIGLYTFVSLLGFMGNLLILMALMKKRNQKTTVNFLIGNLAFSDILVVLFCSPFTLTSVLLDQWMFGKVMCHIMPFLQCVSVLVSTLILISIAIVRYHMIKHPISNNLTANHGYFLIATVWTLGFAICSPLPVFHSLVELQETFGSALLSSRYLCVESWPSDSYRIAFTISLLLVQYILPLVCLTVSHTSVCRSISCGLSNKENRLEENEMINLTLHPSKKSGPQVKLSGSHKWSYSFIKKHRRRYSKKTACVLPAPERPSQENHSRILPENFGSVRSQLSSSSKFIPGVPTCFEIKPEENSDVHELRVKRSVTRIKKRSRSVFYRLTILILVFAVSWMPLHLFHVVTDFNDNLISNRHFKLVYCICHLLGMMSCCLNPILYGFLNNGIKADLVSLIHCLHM

[11] = biological target: T2, Neuropeptide Y receptor type 1; assay: Displacement of [3H]-UR-MK114 from Y1R in human SK-N-MC cells by radioligand competition binding

Neuropeptide Y receptor type 4, sequence (P50391 whole entry): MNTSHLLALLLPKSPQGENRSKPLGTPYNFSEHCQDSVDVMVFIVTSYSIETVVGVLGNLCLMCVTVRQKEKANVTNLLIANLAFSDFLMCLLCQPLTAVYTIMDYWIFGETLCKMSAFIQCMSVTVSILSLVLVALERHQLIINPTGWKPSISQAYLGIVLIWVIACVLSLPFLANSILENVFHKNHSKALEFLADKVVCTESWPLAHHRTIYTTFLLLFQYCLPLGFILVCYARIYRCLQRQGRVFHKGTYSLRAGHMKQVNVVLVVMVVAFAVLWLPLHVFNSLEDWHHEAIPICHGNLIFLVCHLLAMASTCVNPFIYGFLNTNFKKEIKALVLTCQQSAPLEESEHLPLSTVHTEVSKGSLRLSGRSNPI

CN(C)c1ccc(/C=C/C=C/c2sc3ccccc3[n+]2CCCC(=O)NCCCCNC(=O)/N=C(/N)NCCC[C@@H](NC(=O)C(c2ccccc2)c2ccccc2)C(=O)NCc2ccc(O)cc2)cc1.O=C([O-])C(F)(F)F
Kb [1]: 0.7 nM
Ki [2]: 26 nM
degraded at 20 min [3]: 0%
degraded at 1.5 h [4]: 0%
IC50 [5]: > 1000 nM
Ki [5]: > 500 nM
IC50 [6]: > 1000 nM
Ki [6]: > 500 nM
Activity [7]: Active
Kd [8]: 5 nM
Stability [9]: 12 months
IC50 [10]: > 1000 nM
Ki [10]: > 400 nM
Ki [11]: 26 nM
